Data reported in ChEMBL document CHEMBL1157242, “Triterpene saponins with gastroprotective effects from tea seed (the seeds of Camellia sinensis)” (2006).
Structures can show the parent of a compound that is named as a salt.

Key:
Conditions in all cases: Gastric mucosa
Rattus norvegicus [1] = assay: Gastroprotective effect in […] assessed as inhibition of ethanol-induced gastric mucosal lesions at 5 mg/kg, po administered 1 hr prior to ethanol challenge relative to control; assay type: functional
Procedure, shortened: (§1)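 Male […] fasted 24-26 h with free access to water, conscious. Given agent orally at 5.0 mL/kg, suspended in 5% acacia or 0.5% CMC-Na. 1 h later, 99.5% ethanol 1.5 mL/rat by orogastric tube. After 1 h, stomach fixed with 1.5% formalin and opened. Lesion index is total lesion length (mm). Inhibition is versus vehicle controls, n = 4-6.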

Rattus norvegicus [2] = assay: Gastroprotective effect in […] assessed as inhibition of ethanol-induced gastric mucosal lesions at 75 mg/kg, po administered 1 hr prior to ethanol challenge relative to control; assay type: functional; procedure, shortened: as §1
Rattus norvegicus [3] = assay: Gastroprotective effect in […] assessed as inhibition of ethanol-induced gastric mucosal lesions at 150 mg/kg, po administered 1 hr prior to ethanol challenge relative to control; assay type: functional; procedure, shortened: as §1
Rattus norvegicus [4] = assay: Gastroprotective effect in […] assessed as inhibition of ethanol-induced gastric mucosal lesions at 300 mg/kg, po administered 1 hr prior to ethanol challenge relative to control; assay type: functional; procedure, shortened: as §1
Rattus norvegicus [5] = assay: Gastroprotective effect in […] assessed as inhibition of ethanol-induced gastric mucosal lesions at 10 mg/kg, po administered 1 hr prior to ethanol challenge relative to control; assay type: functional; procedure, shortened: as §1
Rattus norvegicus [6] = assay: Gastroprotective effect in […] assessed as inhibition of ethanol-induced gastric mucosal lesions at 15 mg/kg, po administered 1 hr prior to ethanol challenge relative to control; assay type: functional; procedure, shortened: as §1
Rattus norvegicus [7] = assay: Gastroprotective effect in […] assessed as inhibition of ethanol-induced gastric mucosal lesions at 20 mg/kg, po administered 1 hr prior to ethanol challenge relative to control; assay type: functional; procedure, shortened: as §1
Rattus norvegicus [8] = assay: Gastroprotective effect in […] assessed as inhibition of ethanol-induced gastric mucosal lesions at 5 mg/kg, po administered 1 hr prior to ethanol challenge relative to control

C/C=C(/C)C(=O)O[C@H]1CC(C)(C)CC2C3=CCC4[C@@]5(C)CC[C@H](O[C@@H]6O[C@H](C(=O)O)[C@@H](O)[C@H](O[C@@H]7OC[C@H](O)[C@H](O)[C@H]7O[C@@H]7OC[C@@H](O)[C@H](O)[C@H]7O)[C@H]6O[C@H]6O[C@H](CO)[C@H](O)[C@H](O)[C@H]6O)[C@@](C)(C=O)C5CC[C@@]4(C)[C@]3(C)C[C@@H](O)[C@]21CO (stereo partly drawn) [ASSAMSAPONINS A]
inhibition in vivo at 5 mg/kg (Rattus norvegicus [1]): 61%

C/C=C(/C)C(=O)O[C@H]1[C@H](OC(C)=O)[C@@]2(CO)C(CC1(C)C)C1=CCC3[C@@]4(C)CC[C@H](O[C@@H]5O[C@H](C(=O)O)[C@@H](O)[C@H](O[C@@H]6OC[C@H](O)[C@H](O)[C@H]6O[C@@H]6OC[C@@H](O)[C@H](O)[C@H]6O)[C@H]5O[C@H]5O[C@H](CO)[C@H](O)[C@H](O)[C@H]5O)[C@@](C)(CO)C4CC[C@@]3(C)[C@]1(C)C[C@H]2O (stereo partly drawn) [ASSAMSAPONINS D]
inhibition in vivo at 5 mg/kg (Rattus norvegicus [1]): 47.9%

NC[C@H]1CC[C@H](C(=O)Oc2ccc(CCC(=O)O)cc2)CC1 [CETRAXATE HYDROCHLORIDE]
inhibition in vivo at 75 mg/kg (Rattus norvegicus [2]): 41.2%
inhibition in vivo at 150 mg/kg (Rattus norvegicus [3]): 65.6%
inhibition in vivo at 300 mg/kg (Rattus norvegicus [4]): 79.4%

COc1ccc2[nH]c([S+]([O-])Cc3ncc(C)c(OC)c3C)nc2c1 (stereo not drawn) [OMEPRAZOLE]
inhibition in vivo at 10 mg/kg (Rattus norvegicus [5]): 43.1%
inhibition in vivo at 15 mg/kg (Rattus norvegicus [6]): 82%
inhibition in vivo at 20 mg/kg (Rattus norvegicus [7]): 89.4%

C/C=C(/C)C(=O)O[C@H]1[C@H](O)[C@@]2(CO)C(CC1(C)C)C1=CCC3[C@@]4(C)CC[C@H](O[C@@H]5O[C@H](C(=O)O)[C@@H](O)[C@H](O[C@@H]6OC[C@H](O)[C@H](O)[C@H]6O[C@@H]6OC[C@@H](O)[C@H](O)[C@H]6O)[C@H]5O[C@H]5O[C@H](CO)[C@H](O)[C@H](O)[C@H]5O)[C@@](C)(CO)C4CC[C@@]3(C)[C@]1(C)C[C@H]2O (stereo partly drawn) [THEASAPONINS A1]
inhibition in vivo at 5 mg/kg (Rattus norvegicus [1]): 37%

C/C=C(/C)C(=O)O[C@H]1[C@H](O)[C@@]2(COC(C)=O)C(CC1(C)C)C1=CCC3[C@@]4(C)CC[C@H](O[C@@H]5O[C@H](C(=O)O)[C@@H](O)[C@H](O[C@@H]6OC[C@H](O)[C@H](O)[C@H]6O[C@@H]6OC[C@@H](O)[C@H](O)[C@H]6O)[C@H]5O[C@H]5O[C@H](CO)[C@H](O)[C@H](O)[C@H]5O)[C@@](C)(CO)C4CC[C@@]3(C)[C@]1(C)C[C@H]2O (stereo partly drawn) [THEASAPONINS A2]
inhibition in vivo at 5 mg/kg (Rattus norvegicus [1]): 54.7%

C/C=C(/C)C(=O)O[C@H]1[C@H](OC(C)=O)[C@@]2(CO)C(CC1(C)C)C1=CCC3[C@@]4(C)CC[C@H](O[C@@H]5O[C@H](C(=O)O)[C@@H](O)[C@H](O[C@@H]6OC[C@H](O)[C@H](O)[C@H]6O[C@@H]6OC[C@@H](O)[C@H](O)[C@H]6O)[C@H]5O[C@H]5O[C@H](CO)[C@H](O)[C@H](O)[C@H]5O)[C@@](C)(C=O)C4CC[C@@]3(C)[C@]1(C)C[C@H]2O (stereo partly drawn) [THEASAPONINS E1]
inhibition in vivo at 5 mg/kg (Rattus norvegicus [8]): 71.4%

C/C=C(/C)C(=O)O[C@H]1[C@H](O)[C@@]2(COC(C)=O)C(CC1(C)C)C1=CCC3[C@@]4(C)CC[C@H](O[C@@H]5O[C@H](C(=O)O)[C@@H](O)[C@H](O[C@@H]6OC[C@H](O)[C@H](O)[C@H]6O[C@@H]6OC[C@@H](O)[C@H](O)[C@H]6O)[C@H]5O[C@H]5O[C@H](CO)[C@H](O)[C@H](O)[C@H]5O)[C@@](C)(C=O)C4CC[C@@]3(C)[C@]1(C)C[C@H]2O (stereo partly drawn) [THEASAPONINS E2]
inhibition in vivo at 5 mg/kg (Rattus norvegicus [8]): 77.6%

C/C=C(/C)C(=O)O[C@H]1[C@H](O)[C@@]2(COC(C)=O)C(CC1(C)C)C1=CCC3[C@@]4(C)CC[C@H](O[C@@H]5O[C@H](C(=O)O)[C@@H](O)[C@H](O[C@@H]6OC[C@H](O)[C@H](O)[C@H]6O[C@@H]6OC[C@@H](O)[C@H](O)[C@H]6O)[C@H]5O[C@H]5O[C@H](CO)[C@H](O)[C@H](O)[C@H]5O)[C@@](C)(C(=O)OC)C4CC[C@@]3(C)[C@]1(C)C[C@H]2O (stereo partly drawn) [THEASAPONINS F3]
inhibition in vivo at 5 mg/kg (Rattus norvegicus [1]): 42.1%
